# Data from ChEMBL document CHEMBL1148391, “Discovery of 4-substituted pyrrolidone butanamides as new agents with significant antiepileptic activity” (J Med Chem, 2004).
# Tests used:
# Mus musculus [1] = test: In vivo dose required to protect 50% audiogenic seizure prone mice against clonic convulsions; format: functional
# Procedure, shortened: (§1)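 Genetically sound-sensitive DBA-derived mice, male or female, 14–28 g, N = 10 per group. Compound given ip 60 min before stimulus at log-spaced doses, generally 1.0 × 10^-5 to 1.0 × 10^-3 mol/kg, with a vehicle control group. After 30 s orientation, a 90 dB, 10–20 kHz tone was given for 30 s. Clonic convulsions were scored. ED50 with 95% confidence limits came from probit analysis.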
# [2] = biological target: Synaptic vesicle glycoprotein 2A (Rattus norvegicus) (UniProt Q02563); test: In vitro inhibitory activity against [3H](2S)-2-[4-(3-azidophenyl)-2-oxopyrrolidin-1-yl]butanamide binding to levetiracetam binding site; parameters: concentration or dose not given beside the values; settings: concentration not given here
# Procedure, shortened: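 Rat cerebral cortex membranes (male Sprague-Dawley, 200–250 g), homogenised in Tris-HCl/sucrose at 4 °C, washed, preincubated 15 min at 37 °C. Binding: 4 °C for 120 min in 50 mmol/L Tris-HCl pH 7.4 with 2 mmol/L MgCl2, 1–2 × 10^-9 mol/L tritiated azidophenyl radioligand, rising test concentrations. Nonspecific binding with 10^-3 mol/L levetiracetam. Rapid filtration, scintillation counting. pIC50 is the mean of two independent determinations.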
# [3] = Half life at 10 mg/kg was determined in rat; format: ADME, organism-based; parameters: dose 10 mg/kg; settings: in vivo
# [4] = Oral bioavailability at 10 mg/kg was determined in rat; format: ADME, organism-based; settings: in vivo, read-out: Bioavailabiility
# [5] = Maximum time to achieve peak plasma concentration was determined in rat at 10 mg/kg; format: ADME, organism-based; parameters: dose 10 mg/kg
# [6] = Total clearance at 10 mg/kg was determined in rat; format: ADME, organism-based; parameters: dose 10 mg/kg; settings: in vivo
# Mus musculus [7] = test: In vivo dose required to protect 50% audiogenic seizure prone mice against clonic convulsions; value ranges from 59 to 281; format: functional; procedure, shortened: as §1
# Mus musculus [8] = test: In vivo dose required to protect 50% audiogenic seizure prone mice against clonic convulsions; value ranges from 102 to 715; format: functional; procedure, shortened: as §1
# [9] = Half life at 1 mg/kg was determined in rat; format: ADME, organism-based; parameters: dose 1 mg/kg; settings: in vivo
# [10] = Oral bioavailability at 1 mg/kg was determined in rat; format: ADME, organism-based; settings: in vivo, read-out: Bioavailabiility
# [11] = Total clearance at 1 mg/kg was determined in rat; format: ADME, organism-based; parameters: dose 1 mg/kg; settings: in vivo
# [12] = Maximum time to achieve peak plasma concentration was determined in rat at 1 mg/kg; format: ADME, organism-based; parameters: dose 1 mg/kg
# Mus musculus [13] = test: In vivo dose required to protect 50% audiogenic seizure prone mice against clonic convulsions; value ranges from 143 to 283; format: functional; procedure, shortened: as §1
# Synaptic vesicle glycoprotein 2A (Rattus norvegicus), sequence (Q02563 whole entry): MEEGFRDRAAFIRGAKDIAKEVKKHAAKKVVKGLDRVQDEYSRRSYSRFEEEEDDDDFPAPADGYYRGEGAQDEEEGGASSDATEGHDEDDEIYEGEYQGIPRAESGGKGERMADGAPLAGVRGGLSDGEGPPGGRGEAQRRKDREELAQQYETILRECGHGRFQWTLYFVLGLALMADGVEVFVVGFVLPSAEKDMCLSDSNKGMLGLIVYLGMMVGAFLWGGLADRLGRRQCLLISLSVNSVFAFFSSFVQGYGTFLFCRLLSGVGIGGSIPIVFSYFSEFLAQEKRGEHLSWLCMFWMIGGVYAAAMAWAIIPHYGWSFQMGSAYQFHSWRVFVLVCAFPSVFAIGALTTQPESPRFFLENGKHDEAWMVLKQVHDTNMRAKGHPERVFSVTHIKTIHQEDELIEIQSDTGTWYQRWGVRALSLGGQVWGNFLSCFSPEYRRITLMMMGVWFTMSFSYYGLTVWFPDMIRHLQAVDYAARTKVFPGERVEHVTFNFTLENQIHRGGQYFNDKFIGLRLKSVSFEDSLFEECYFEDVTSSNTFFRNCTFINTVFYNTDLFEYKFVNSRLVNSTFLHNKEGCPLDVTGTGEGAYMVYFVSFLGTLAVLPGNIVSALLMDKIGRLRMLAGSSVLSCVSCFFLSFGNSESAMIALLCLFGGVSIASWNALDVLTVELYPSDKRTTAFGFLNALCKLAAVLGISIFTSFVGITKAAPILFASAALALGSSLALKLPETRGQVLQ
SMILES,ED50 (Mus musculus [1]) [µmol/kg],inhibition [2] [%],further results
CC[C@@H](C(N)=O)N1C[C@H](CSC)CC1=O,160,–,–
CC[C@@H](C(=N)N)N1CCCC1=O,1000,–,–
CC[C@@H](C(N)=O)N1CC(N)CC1=O (some centres undefined),–,< 20,–
CCC[C@H]1CC(=O)N([C@@H](CC)C(N)=O)C1,44,–,–
CC[C@@H](C(N)=O)N1CCC(CO)C1=O (some centres undefined),–,< 20,–
CC[C@@H](C(=O)Nc1ccccc1)N1CCCC1=O,560,< 20,–
CCC[C@@H]1CC(=O)N([C@@H](CC)C(N)=O)C1 [BRIVARACETAM],14,–,half-life [3]: 1.7 h; bioavailability [4]: 100%; Tmax [5]: 0.5 h; clearance [6]: 4.67 mL/min/kg
CCCCC1CC(=O)N(C(CC)C(N)=O)C1 (centres undefined),480,–,–
NC(=O)CN1CCCC1=O [PIRACETAM],10000,–,–
CCOC(=O)[C@H](CC)N1CCCC1=O,–,< 20,–
NCCCC(C(N)=O)N1CCCC1=O (centres undefined),–,< 20,–
CC[C@@H](C(=O)N(C)O)N1CCCC1=O,1000,–,–
CC[C@H](C(N)=O)N1CCCC1=O [LEVITIRACETAM],1000,–,–
CC[C@@H](C(N)=O)N1C[C@H](CN2CCCC2)CC1=O,320,< 20,–
CC[C@@H](C(N)=O)N(C)C(C)=O,1800,–,–
CC[C@@H](C(=O)NC)N1CCCC1=O,1800,–,–
CCC(C(N)=O)N1CC(O)CC1=O (centres undefined),1000,< 20,–
CCCCCCCCN(C(=O)Cc1ccc(Cl)cc1)C(CC)C(N)=O (centres undefined),1000,–,–
CCC[C@@H](C(N)=O)N1CCCC1=O,–,–,ED50 (Mus musculus [7]): 190 µmol/kg
CC[C@@H](C(=O)NN)N1CCCC1=O,1000,–,–
CC[C@@H](C(N)=O)N1C[C@H](C(=O)OC)CC1=O,1000,< 20,–

SMILES,ED50 (Mus musculus [1]) [µmol/kg],inhibition [2] [%],further results
C[C@@H](C(N)=O)N1CCCC1=O,–,–,ED50 (Mus musculus [8]): 504 µmol/kg
CC(C)(C)[C@@H](C(N)=O)N1CCCC1=O,–,< 20,–
CC[C@@H](C(N)=O)N1CC(CC2CC2)CC1=O (some centres undefined),33,–,–
CCCN(C(C)=O)C(CC)C(N)=O (centres undefined),–,< 20,–
CC[C@@H](C(N)=O)N1C[C@H](CI)CC1=O,13,–,half-life [9]: 2 h; bioavailability [10]: 100%; clearance [11]: 4.8 mL/min/kg; Tmax [12]: 0.8 h
CC[C@@H](C(N)=O)N1C(=O)CCC1C (some centres undefined),1000,–,–
CC[C@@H](C(=N)S)N1CCCC1=O,1000,< 20,–
CC[C@@H](C(=N)NO)N1CCCC1=O,1000,< 20,–
CC[C@@H](C(N)=O)N1CCC(C)C1=O (some centres undefined),1000,–,–
CC[C@@H](C(N)=O)N1CC(CC(C)(C)C)CC1=O (some centres undefined),1000,–,–
CC[C@@H](C(=O)O)N1CCCC1=O,3200,< 20,–
CC[C@@H](C(N)=O)N1CCCC1=O [LEVETIRACETAM],–,–,ED50 (Mus musculus [13]): 180 µmol/kg
CC[C@@H](C(N)=O)N1CC(NC(=O)OC)CC1=O (some centres undefined),540,–,–
CCCCCCN(CCCCCC)C(=O)[C@H](CC)N1CCCC1=O,560,< 20,–
CC[C@@H](C(N)=O)N1CCC(C)(CC)C1=O (some centres undefined),1000,< 20,–
CC[C@@H](C(=O)NCc1ccccc1)N1CCCC1=O,560,< 30,–
CCC(C(N)=O)N1C[C@H](CO)CC1=O (some centres undefined),–,< 20,–
CC(C)C(C(N)=O)N1CCCC1=O (centres undefined),890,–,–
CCCC1(C)CC(=O)N([C@@H](CC)C(N)=O)C1 (some centres undefined),400,–,–
CC[C@@H](C(N)=O)N1C[C@H](C(N)=O)CC1=O,1000,< 20,–
CC[C@@H](C(N)=O)N1C[C@H](CF)CC1=O,370,–,–

SMILES,ED50 (Mus musculus [1]) [µmol/kg],inhibition [2] [%],further results
CC[C@@H](C(=O)N(C)OC)N1CCCC1=O,1000,< 20,–
CCC1CC(=O)N([C@@H](CC)C(N)=O)C1 (some centres undefined),87,–,–
CC[C@@H](C(N)=O)N1C[C@H](CO[N+](=O)[O-])CC1=O,25,–,–
CCC[C@H](C(N)=O)N1CCCC1=O,1000,–,–
CC[C@@H](C(N)=O)N1C[C@H](CN=[N+]=[N-])CC1=O,3.6,–,–
CCCC1(CCC)CC(=O)N([C@@H](CC)C(N)=O)C1,1000,< 30,–
CCCCCC1CCC(=O)N1C(CC)C(N)=O (centres undefined),–,< 20,–
CCC(C(N)=O)N1CC(Cc2ccccc2)CC1=O (centres undefined),1000,–,–
CC[C@@H](C(N)=O)N1C[C@H](C(=O)O)CC1=O,1000,< 20,–
CC[C@@H](C(N)=O)N1C[C@H](C)CC1=O,110,–,–
CCC(C(N)=O)N1CC(C(F)(F)F)CC1=O (centres undefined),1000,< 20,–
CC(C)(C(N)=O)N1CCCC1=O,–,< 20,–
CC[C@@H](C(=O)NOC)N1CCCC1=O,1000,< 20,–
CC[C@@H](C(N)=O)N1C[C@H](CNS(=O)(=O)c2ccccc2)CC1=O,1000,< 20,–
CC[C@@H](C(N)=O)N1C[C@H](CBr)CC1=O,180,–,–
CCC(C(N)=O)N1CC(C(C)C)CC1=O (centres undefined),360,–,–
CCC(C(N)=O)N1CC(COC)CC1=O (centres undefined),400,–,–
CC[C@@H](C(=O)NO)N1CCCC1=O,1000,–,–
"CCC(C(N)=O)N1C(=O)CCC1(C)C (single isomer, unassigned)",1000,–,–
CC[C@@H](C(N)=O)N1C[C@H](CCl)CC1=O,25,–,–
CCC(C(N)=O)N1CCC(Cc2ccccc2)C1=O (centres undefined),320,< 20,–
